Assay results as given in ChEMBL document CHEMBL3861952, “Donepezil-like multifunctional agents: Design, synthesis, molecular modeling and biological evaluation” (Eur J Med Chem, 2016).

Legend:
Cholinesterase [1] = molecular target: T1, Cholinesterase (Homo sapiens, UniProt P06276); test: Inhibition of human recombinant BuChE expressed in HEK293 cells using S-butyrylthiocholine iodide as substrate preincubated for 30 mins followed by substrate addition measured after 30 mins by Ellman's method
Procedure, shortened: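 Ellman assay in 0.1 M phosphate buffer pH 8.0 with 0.05 U/mL BuChE and 0.35 mM DTNB. Serial inhibitor dilutions pre-incubated 30 min at 37 °C, then 0.5 mM S-butyrylthiocholine iodide (final) added. Reaction followed at least 30 min at 405 nm. IC50 from dose-response curves; mean ± S.E.M., at least three experiments in triplicate.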

[2] = molecular target: T2, Amine oxidase [flavin-containing] B (Homo sapiens, UniProt P27338); test: Inhibition of human recombinant MAOB using p-tyramine as substrate preincubated for 30 mins followed by substrate addition measured for 1 hr by horse-radish peroxidase/amplex red-based fluorometric method
T2 sequence (P27338 whole entry): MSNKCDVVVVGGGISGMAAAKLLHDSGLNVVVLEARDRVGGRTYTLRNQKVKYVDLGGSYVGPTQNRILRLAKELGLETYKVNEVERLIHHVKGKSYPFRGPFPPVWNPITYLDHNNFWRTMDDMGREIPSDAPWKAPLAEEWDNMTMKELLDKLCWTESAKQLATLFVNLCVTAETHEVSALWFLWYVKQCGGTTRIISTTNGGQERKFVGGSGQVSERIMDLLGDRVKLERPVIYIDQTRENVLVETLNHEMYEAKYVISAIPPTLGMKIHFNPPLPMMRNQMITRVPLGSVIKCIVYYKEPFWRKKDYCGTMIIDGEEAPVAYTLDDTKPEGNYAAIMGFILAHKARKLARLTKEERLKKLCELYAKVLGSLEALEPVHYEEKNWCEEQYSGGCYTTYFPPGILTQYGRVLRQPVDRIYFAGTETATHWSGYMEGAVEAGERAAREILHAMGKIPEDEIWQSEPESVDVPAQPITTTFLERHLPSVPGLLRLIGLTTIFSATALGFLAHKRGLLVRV

[3] = molecular target: T3, Amine oxidase [flavin-containing] A (Homo sapiens, UniProt P21397); test: Inhibition of human recombinant MAOA using p-tyramine as substrate preincubated for 30 mins followed by substrate addition measured for 1 hr by horse-radish peroxidase/amplex red-based fluorometric method
T3 sequence (P21397 whole entry): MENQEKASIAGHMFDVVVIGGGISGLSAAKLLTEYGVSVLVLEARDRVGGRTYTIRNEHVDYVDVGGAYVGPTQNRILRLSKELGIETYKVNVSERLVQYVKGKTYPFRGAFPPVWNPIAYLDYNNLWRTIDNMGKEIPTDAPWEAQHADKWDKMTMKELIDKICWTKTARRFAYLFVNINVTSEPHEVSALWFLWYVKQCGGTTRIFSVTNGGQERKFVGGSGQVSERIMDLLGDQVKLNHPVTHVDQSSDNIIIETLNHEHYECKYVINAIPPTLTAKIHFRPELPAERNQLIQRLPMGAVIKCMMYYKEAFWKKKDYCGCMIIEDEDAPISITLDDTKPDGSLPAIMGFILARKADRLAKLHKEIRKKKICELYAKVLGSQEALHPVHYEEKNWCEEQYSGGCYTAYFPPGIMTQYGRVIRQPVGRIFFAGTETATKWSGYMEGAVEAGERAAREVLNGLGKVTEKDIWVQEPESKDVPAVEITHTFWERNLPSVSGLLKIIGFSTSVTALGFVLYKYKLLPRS

Acetylcholinesterase [4] = molecular target: T4, Acetylcholinesterase (Homo sapiens, UniProt P22303); test: Inhibition of human recombinant AChE expressed in HEK293 cells using acetylthiocholine iodide as substrate preincubated for 30 mins followed by substrate addition measured after 30 mins by Ellman's method
T4 sequence (P22303 whole entry): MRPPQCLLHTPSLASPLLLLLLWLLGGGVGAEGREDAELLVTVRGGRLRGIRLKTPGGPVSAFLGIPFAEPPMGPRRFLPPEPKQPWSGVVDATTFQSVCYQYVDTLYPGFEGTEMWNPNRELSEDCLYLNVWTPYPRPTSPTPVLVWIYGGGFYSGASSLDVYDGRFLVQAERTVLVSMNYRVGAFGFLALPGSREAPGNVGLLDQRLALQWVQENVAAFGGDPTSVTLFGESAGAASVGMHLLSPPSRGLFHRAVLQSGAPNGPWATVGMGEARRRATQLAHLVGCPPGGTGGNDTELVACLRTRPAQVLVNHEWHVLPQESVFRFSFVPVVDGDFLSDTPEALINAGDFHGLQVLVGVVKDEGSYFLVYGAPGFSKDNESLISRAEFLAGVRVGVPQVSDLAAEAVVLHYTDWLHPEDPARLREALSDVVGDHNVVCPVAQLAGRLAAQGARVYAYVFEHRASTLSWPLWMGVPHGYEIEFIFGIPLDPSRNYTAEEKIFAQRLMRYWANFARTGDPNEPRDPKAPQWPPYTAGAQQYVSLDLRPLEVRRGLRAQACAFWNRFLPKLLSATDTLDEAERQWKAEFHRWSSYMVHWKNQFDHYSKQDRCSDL

[5] = molecular target: T3, Amine oxidase [flavin-containing] A; test: Inhibition of human recombinant MAOA using p-tyramine as substrate preincubated for 60 mins followed by substrate addition measured for 1 hr by horse-radish peroxidase/amplex red-based fluorometric method
Procedure, shortened: (§1)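 Time-dependent series: hrMAO-A pre-incubated with increasing inhibitor concentrations for varied times (0–240 min) before addition of p-tyramine. Fluorometric HRP/Amplex UltraRed read-out as in the standard assay (1 mM p-tyramine, pH 7.4 phosphate, ex 530/em 590). IC50 derived from a dose-response curve at each pre-incubation time.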

Acetylcholinesterase [6] = molecular target: T4, Acetylcholinesterase; test: Mixed-type inhibition of human recombinant AChE expressed in HEK293 cells using acetylthiocholine iodide as substrate preincubated for 30 mins followed by substrate addition measured after 30 mins by Lineweaver-Burk plot analysis
[7] = Metal chelating activity of the compound assessed as compound-Cu2+ complex formation at 10 uM after 5 mins by UV-Vis spectrophotometric method; format: physicochemical
Procedure, shortened: (§2)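 Run in distilled water at room temperature: UV-Vis spectra (220–300 nm, 1 cm quartz) of 10 μM compound with CuSO4 or ZnSO4 at 1–5 μM. Complexation followed at 262 nm. Stoichiometry by Job's method: 21 mixtures, total concentration 10 μM, proportions varied 0–100%.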

[8] = Metal chelating activity of the compound assessed as compound-Zn2+ complex formation at 10 uM after 15 hrs by UV-Vis spectrophotometric method; format: physicochemical; procedure, shortened: as §2
[9] = molecular target: T3, Amine oxidase [flavin-containing] A; test: Inhibition of human recombinant MAOA using p-tyramine as substrate measured for 1 hr by horse-radish peroxidase/amplex red-based fluorometric method
Procedure, shortened: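 Human recombinant MAO-A (360 mU/mL) pre-incubated 30 min at 37 °C with serial inhibitor dilutions. Reaction started with 1 mM p-tyramine, 40 U/mL HRP and 25 μM Amplex UltraRed (final) in 0.25 mM sodium phosphate pH 7.4. Resorufin fluorescence (ex 530/em 590) read continuously ≥1 h. Water controls, no-substrate blanks. IC50 from dose-response curves; mean ± S.E.M., ≥3 experiments in triplicate.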

[10] = molecular target: T3, Amine oxidase [flavin-containing] A; test: Inhibition of human recombinant MAOA using p-tyramine as substrate preincubated for 15 mins followed by substrate addition measured for 1 hr by horse-radish peroxidase/amplex red-based fluorometric method; procedure, shortened: as §1
[11] = molecular target: T3, Amine oxidase [flavin-containing] A; test: Inhibition of human recombinant MAOA using p-tyramine as substrate preincubated for 180 mins followed by substrate addition measured for 1 hr by horse-radish peroxidase/amplex red-based fluorometric method; procedure, shortened: as §1
[12] = molecular target: T3, Amine oxidase [flavin-containing] A; test: Inhibition of human recombinant MAOA using p-tyramine as substrate preincubated for 240 mins followed by substrate addition measured for 1 hr by horse-radish peroxidase/amplex red-based fluorometric method; procedure, shortened: as §1
Cholinesterase [13] = molecular target: T1, Cholinesterase; test: Mixed-type inhibition of human recombinant BuChE expressed in HEK293 cells using S-butyrylthiocholine iodide as substrate preincubated for 30 mins followed by substrate addition measured after 30 mins by Lineweaver-Burk plot analysis
[14] = molecular target: T3, Amine oxidase [flavin-containing] A; test: Inhibition of human recombinant MAOA using p-tyramine as substrate preincubated for 120 mins followed by substrate addition measured for 1 hr by horse-radish peroxidase/amplex red-based fluorometric method; procedure, shortened: as §1

T1 sequence (P06276 whole entry): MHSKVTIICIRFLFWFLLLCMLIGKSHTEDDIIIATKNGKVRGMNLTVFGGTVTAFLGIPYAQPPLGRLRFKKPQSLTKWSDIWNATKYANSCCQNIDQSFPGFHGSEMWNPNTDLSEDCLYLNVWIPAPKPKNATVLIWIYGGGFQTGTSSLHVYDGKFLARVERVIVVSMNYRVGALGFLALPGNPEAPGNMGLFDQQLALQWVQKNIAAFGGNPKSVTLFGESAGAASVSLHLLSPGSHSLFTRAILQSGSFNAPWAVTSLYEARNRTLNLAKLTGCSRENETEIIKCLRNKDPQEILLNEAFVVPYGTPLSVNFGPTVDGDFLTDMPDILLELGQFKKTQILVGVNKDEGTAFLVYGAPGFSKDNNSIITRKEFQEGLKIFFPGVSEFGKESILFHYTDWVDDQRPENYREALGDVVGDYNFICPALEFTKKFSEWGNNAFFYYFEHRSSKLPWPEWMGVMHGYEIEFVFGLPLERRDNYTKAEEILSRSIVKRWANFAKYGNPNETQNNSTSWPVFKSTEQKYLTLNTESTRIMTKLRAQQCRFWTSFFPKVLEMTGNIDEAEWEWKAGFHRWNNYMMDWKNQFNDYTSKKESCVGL

SMILES | IC50 (Cholinesterase [1]) [µM] | IC50 [2] [µM] | IC50 [3] [µM] | IC50 (Acetylcholinesterase [4]) [µM] | other results
C#CCN(Cc1ccc(O)c2ncccc12)C(C#N)CCC1CCN(Cc2ccccc2)CC1 (centres undefined) | 2.1 | 11.8 | 6.7 | 0.35 | 
C#CCN(CCC1CCN(Cc2ccccc2)CC1)Cc1ccc2cccc(O)c2n1 | 0.079 | > 100 | 35.6 | 4.1 | 
C#CCN(Cc1ccc2cccc(O)c2n1)C(C#N)C1CCN(Cc2ccccc2)CC1 (centres undefined) | 0.03 | > 100 | 10.2 | 64.2 | 
C#CCN(Cc1ccc2cccc(O)c2n1)C(C#N)CCC1CCN(Cc2ccccc2)CC1 (centres undefined) | 0.039 | > 100 | 6.2 to 10.1 | 0.029 | IC50 [5]: 3.8 µM; Ki (Acetylcholinesterase [6]): 0.0149 µM; Activity [7]: Active; Ki (Cholinesterase [1]): 0.052 µM; Ki (Acetylcholinesterase [4]): 0.015 µM; Activity [8]: Active; IC50 [9]: 187 µM; IC50 [10]: 20.8 µM; IC50 [11]: 1.6 µM; IC50 [12]: 1.1 µM; Ki (Cholinesterase [13]): 0.0525 µM; IC50 [14]: 1.9 µM
C#CCN(Cc1ccc2cccc(O)c2n1)CC1CCN(Cc2ccccc2)CC1 | 0.064 | > 100 | 46.5 | 9.7 | 
C#CCN(CCCC1CCN(Cc2ccccc2)CC1)Cc1ccc2cccc(O)c2n1 | 0.023 | > 100 | 37 | 1.5 | 
C#CCN(Cc1ccc2cccc(O)c2n1)C(C#N)CC1CCN(Cc2ccccc2)CC1 (centres undefined) | 0.002 | > 100 | 12.2 | 3.3 | 
C#CCN(C)CCCOc1ccc(Cl)cc1Cl [CLORGILINE] | > 500 |  |  | > 500 | 
C#CCN(C)[C@H](C)Cc1ccccc1 [SELEGILINE] | > 500 |  |  | > 500 | 
